# This is a sample that favours compounds with a hit; in the whole collection about 0.74% have one here.
# Arbovirus inh: antivirals against arbovirus infection; arbovirus infection cell-based antiviral screen; inhibition, % at 10 µM; actives 0.37% (n = 200,000); in the data active means inhibition above about 30%
# Diaph act CS: activates diaphorase or chemically reduces, flagging diaphorase assay artifacts. AID 1229. activation factor at 20 µM. actives 0.005% (n = 190,000). Diaphorase/resazurin coupled assay, resorufin fluorescence, 16 min; active compounds read high; 1 = vehicle wells, 0 = NADH-free wells;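 active means diaphorase activity raised at least twofold by the compound at 20 µM; inactive means activation factor below 2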
#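 test system = bacterial diaphorase enzyme (C. kluyveri) | quantity = enzyme 0.07 U/mL final | reagent = NADH substrate 0.114 mM plus resazurin dye 0.1 mM, final | incubation = 16 min enzyme reaction, ambient temperature | buffer or medium = HEPES pH 7.4 buffer with MgCl2 and Tween 20 | signal = fluorescence of resorufin, 544 nm excitation, 590 nm emission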
# HKDC1 inhibitor: blocks human hexokinase HKDC1 activity. Q2TB90. actives 0.16% (n = 340,000). recombinant HKDC1, G6PDH/diaphorase resazurin coupled fluorescence. inhibition, % at 20 µM;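 active means inhibition above about 35% when tested at 20 µM, limit read from the data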
# Target sequence (Q2TB90 whole entry, looked up): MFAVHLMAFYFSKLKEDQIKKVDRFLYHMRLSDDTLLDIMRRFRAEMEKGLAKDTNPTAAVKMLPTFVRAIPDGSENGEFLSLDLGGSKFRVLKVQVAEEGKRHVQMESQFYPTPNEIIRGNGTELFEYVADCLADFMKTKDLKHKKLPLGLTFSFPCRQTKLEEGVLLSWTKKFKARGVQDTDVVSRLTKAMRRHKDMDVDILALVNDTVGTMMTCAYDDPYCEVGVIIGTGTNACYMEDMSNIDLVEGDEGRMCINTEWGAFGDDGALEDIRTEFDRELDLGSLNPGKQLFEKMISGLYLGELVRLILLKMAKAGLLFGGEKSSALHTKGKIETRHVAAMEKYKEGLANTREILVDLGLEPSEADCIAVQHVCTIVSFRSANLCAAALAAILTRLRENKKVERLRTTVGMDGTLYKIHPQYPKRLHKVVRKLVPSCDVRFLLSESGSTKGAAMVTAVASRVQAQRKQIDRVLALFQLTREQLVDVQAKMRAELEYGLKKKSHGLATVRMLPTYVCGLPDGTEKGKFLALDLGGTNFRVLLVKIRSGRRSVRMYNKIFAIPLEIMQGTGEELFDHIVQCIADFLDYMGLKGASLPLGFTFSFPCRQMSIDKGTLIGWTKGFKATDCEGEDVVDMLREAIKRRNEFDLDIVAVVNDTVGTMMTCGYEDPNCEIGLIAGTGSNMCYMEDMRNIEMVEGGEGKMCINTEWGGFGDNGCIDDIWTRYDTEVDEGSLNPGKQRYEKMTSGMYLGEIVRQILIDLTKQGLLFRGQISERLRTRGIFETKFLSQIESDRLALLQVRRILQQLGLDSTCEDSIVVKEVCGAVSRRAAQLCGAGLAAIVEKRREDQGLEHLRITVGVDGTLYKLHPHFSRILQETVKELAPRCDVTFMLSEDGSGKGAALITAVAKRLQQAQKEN
#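 Test system: HK5 enzyme. Quantity: 5 µg/mL HK5 final. Reagent: glucose and ATP substrates. Schedule: 90 min reaction incubation at room temperature, dark. Technique: resazurin-to-resorufin fluorescence via G6PDH and diaphorase coupling, 525/613 nm. Control set: DMSO wells with and without enzyme mix.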
# G6PDH counter: L. mesenteroides G6PDH inhibition counter-screen | Purified L. mesenteroides G6PDH, diaphorase/resazurin coupled fluorescence, 45 min | inhibition, % at 5 µM | actives 0.12% (n = 200,000) | AID 1020; in the data active means inhibition above about 50%
# Diaph inh CS: inhibits diaphorase or chemically oxidizes, flagging diaphorase assay artifacts; actives 0.69% (n = 190,000); diaphorase resazurin-to-resorufin fluorescence, NADH, 16 min; bacterial (C. kluyveri) enzyme, not human; inhibition, % at 20 µM;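 active means primary screen inhibition at 20 µM above a set limit, cut at about 50% in these data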
#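 Test system: diaphorase enzyme from Clostridium kluyveri; amount: diaphorase at 0.14 U/mL in enzyme working solution; detection: fluorescence of resorufin formed from resazurin, Ex 544/Em 590 nm; times: reaction incubation of 16 min at room temperature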
# A number is an active result; 0 = inactive; - = not tested or not shown.
SMILES,Arbovirus inh,Diaph act CS,HKDC1 inhibitor,G6PDH counter,Diaph inh CS
NC(=O)c1ccccc1Nc1nc(NCCO)nc(N2CCCC2)n1,-,-,0,-,-
Cc1nc2ccc(C(=O)OCC(=O)N(C)c3ccccc3)cc2nc1C,-,-,0,-,-
N#Cc1c(C(F)(F)F)cc(-c2ccc(Cl)cc2)[nH]c1=O,43,0,0,0,0
Cc1cccc2nc(-c3ccco3)c(Nc3ccccc3)n12,0,0,0,0,0
O=C1NC[C@H](Cc2ccccc2)N(CC2CCN(CCCC3CCCC3)CC2)C1=O,-,-,0,-,-
CCOC(=O)c1c2ccc(OCC(=O)NN)cc2n2ccccc12,0,0,0,0,64
CC(=O)NNC(=O)c1sc(=S)n2c1[nH]c(=O)c1sccc12,0,0,0,0,0
O=C(CC(CC(=O)c1ccccc1)c1ccccn1)c1ccccc1,-,-,0,-,-
CCOc1ccc(NC(=O)CC2Nc3ccccc3NC2=O)cc1 (stereo not drawn),0,0,0,0,0
Cc1cc(-c2nc3c4c5c(sc4[nH]c(=O)n3n2)CCC5)c(C)o1,0,0,0,0,57
O=c1oc2ccccc2c2oc3cc(O)c(O)cc3c12,-,-,0,-,-
O=C(N/N=C\c1c(O)ccc2ccccc12)c1ccc(O)cc1,-,-,0,-,-
CCOc1ccc(N2CSC3=C(C#N)C(c4ccco4)CC(=O)N3C2)cc1 (stereo not drawn),0,0,0,0,0
COc1ccccc1NC(=O)C12CC3CC(C1)CC(c1ccc(C)cc1)(C3)C2,32,0,0,0,0
CCN(CC)CCCC(C)Nc1nccc2c(Cl)cccc12 (stereo not drawn),-,-,0,-,-
Oc1ccc(CNc2ccccc2)c2cccnc12,0,0,0,0,86
CCn1c(C)nc2cc(C(=O)N/N=C/c3cccc(O)c3O)ccc21,0,0,0,0,72
CCN(C(=O)COC(=O)CCc1ccc(OC)cc1)c1c(N)n(Cc2ccccc2)c(=O)[nH]c1=O,-,-,0,-,-
Cc1cccc(NC(=O)CSc2cccc3cccnc23)c1,-,-,0,-,-
CC(C)(C)OC(=O)N(CCc1ccccc1)Cc1cccc(OCc2cccc(NC(=O)C3CC3)c2)c1,-,-,0,-,-
CCOC(=O)C1=C(Cc2ccc(C)cc2)C(=O)c2ccccc2C1=O,0,0,-,54,0
FC(F)(F)c1nc2nncn2c2c1CCCCC2,0,0,0,0,0
O=C(Nc1scc(-c2ccccc2)c1C(=O)O)c1ccco1,42,0,0,0,0
CCOP(=O)(Nc1cccc2oc(=O)c3ccccc3c12)OCC,-,-,0,-,-
Cc1cccc(NCc2ccc(O)c3ncccc23)c1,0,0,0,0,78
SMILES,Arbovirus inh,Diaph act CS,HKDC1 inhibitor,G6PDH counter,Diaph inh CS
O=C(CSCc1ccc(Cl)cc1)Nc1cccc(C(=O)Nc2ccccc2C(=O)O)c1,36,0,0,0,0
CCN(CC)S(=O)(=O)c1cccc(-c2nnc(SCc3nc4ccccc4s3)o2)c1,0,0,0,0,0
COc1ccc(CCN(C)S(=O)(=O)c2ccc(Cl)nc2)cc1OC,0,0,0,0,0
Nc1cccnc1Sc1ccc([N+](=O)[O-])cn1,0,0,0,0,50
S=C(Nc1ccc(Cl)c(Cl)c1)NC1CCCCC1,0,0,0,0,0
Cc1cccc(NC(=O)N2CCC(n3nnc4cc(C)ccc43)CC2)c1,0,0,0,0,79
O=C(O)/C=C\c1cc2c(cc1[N+](=O)[O-])OCO2,-,-,0,-,-
Cc1cccc(NC(=O)CC2Nc3cccc4cccc(c34)NC2=O)c1 (stereo not drawn),0,0,0,0,68
Cc1ccc2cc(C(c3nnnn3C(C)(C)C)N3CCCCCC3)c(=O)[nH]c2c1 (stereo not drawn),0,0,0,0,52
O=C(Nc1ccc2nsnc2c1)N1CCCCC1,0,0,0,0,0
CN(C(=O)c1cccc(NC(=O)Cc2ccc(NC(=O)C3CCCN(S(=O)(=O)c4cccc([N+](=O)[O-])c4)C3)cc2)c1)C1CCCC1 (stereo not drawn),-,-,0,-,-
CC(Oc1ccc(C#N)cc1)C(=O)Nc1ccc(-n2cnnn2)cc1 (stereo not drawn),-,-,0,-,-
O=[N+]([O-])c1cc(CN2CCOCC2)c2cccnc2c1O,0,0,0,55,0
O=C(/C(=N/N=C/c1ccc(O)c(O)c1)c1ccccc1)c1ccccc1,0,0,0,0,51
Cc1cc(C)c(CN2CCN(Cc3ccc(C)o3)C(CCO)C2)c(-n2cccn2)c1 (stereo not drawn),0,0,0,0,0
Cc1ccc(C2CC(=O)N3CN(c4ccc(Br)cc4)CSC3=C2C#N)o1 (stereo not drawn),0,0,0,0,58
O=C(CC1NC(=O)NC1=O)Nc1ccccc1 (stereo not drawn),0,0,0,0,0
Cc1onc(-c2ccccc2)c1C(=O)N1CCN(S(=O)(=O)c2ccc(OC(F)(F)F)cc2)CC1,-,-,0,-,-
Cc1ccc(C(=O)NCC(=O)Nc2ccc(S(=O)(=O)Nc3cc(C)nc(C)n3)cc2)cc1,-,-,0,-,-
Oc1ccc(/C=N/Nc2cc(N3CCOCC3)nc(N3CCOCC3)n2)cc1,-,-,0,-,-
COc1cc(C(=S)N2CCN(c3ccccc3Cl)CC2)cc(O)c1O,0,0,0,0,61
S=c1nc2ccccc2c2nc(-c3ccccc3)[nH]n12,0,0,0,0,77
O=C(CSCc1ccccc1)Nc1cccc(C(=O)Nc2ccccc2C(=O)O)c1,31,0,0,0,0
O=[N+]([O-])c1cccc(/C=N\N=C2c3ccccc3-c3ccccc32)c1O,40,0,0,0,0
CCC(=O)c1ccccc1OCCCN1CCC(Cc2ccccc2)CC1,-,-,0,-,-
SMILES,Arbovirus inh,Diaph act CS,HKDC1 inhibitor,G6PDH counter,Diaph inh CS
O=C(O)c1cccc(NS(=O)(=O)c2ccc(-c3ccc(S(=O)(=O)Nc4cccc(C(=O)O)c4)cc3)cc2)c1,0,0,0,0,51
O=C(NC1CCS(=O)(=O)C1)/C(=C/c1ccco1)NC(=O)c1ccccc1 (stereo not drawn),0,0,0,0,55
COc1cc(/C=C(\C#N)c2nc3ccccc3[nH]2)cc(OC)c1O,0,0,0,0,51
COc1ccc(CN(C(=O)c2oc3ccccc3c2C)C2CCS(=O)(=O)C2)cc1OC (stereo not drawn),87,0,0,0,0
CCN(CC)C(=O)CSC1=N/C(=C/c2ccco2)C(=O)N1c1ccc(OC)c(Cl)c1,37,0,0,0,0
CC1(C)N([O-])C2=C(c3ccccc3C2=O)[N+](=O)C1(C)C,0,0,0,0,67
COc1ccc(Cn2nnnc2C(C(C)C)N2CCN(c3ccccc3OC)CC2)cc1 (stereo not drawn),0,0,0,0,0
Cc1ccc([N+](=O)[O-])cc1N/C=C1\CCc2ccccc2C1=O,0,0,0,0,58
CCOC(=O)c1c2ccc(OCC(=O)N/N=C/c3ccc(C)cc3)cc2n2ccccc12,0,0,0,0,61
CC(C)C(=O)Nc1cccc(C(=O)Nc2ccccc2C(=O)O)c1,0,0,0,0,0
Cn1ncc2c(=S)nc(Cl)[nH]c21,-,-,0,-,-
Cc1ccc(OCC(=O)N/N=C/c2cn(C)c3ccccc23)cc1,-,-,0,-,-

# Assay outcomes from PubChem.
